Source: PubChem BioAssay (Broad Institute)
Pf Dd2 growth = P. falciparum Dd2 growth inhibition; hit rate 2.3% among 94,000; SYBR Green, 72 h; active compounds read low; activity change, % at 10 µM; in the data active = activity change below about -80%; inconclusive = no clear call, values can overlap the other calls
T cruzi growth-1 = T. cruzi proliferation inhibition | AID 624255 | T. cruzi beta-gal in NIH3T3, GalScreen luminescence, 90 h | hit rate 5.9% among 77,000 | inhibition, % at 8.34 µM;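 active = mean inhibition above about 93%, with at least 55% of replicates each passing it, limit read from the data, passing the limit was not always enough; inconclusive = only one of those two conditions holds; inactive = neither condition holds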
IDH1 R132H inh = blocks human IDH1 R132H reductase activity; hit rate 0.18% among 70,000; AID 624101; O75874; inhibition, % at 10 µM; diaphorase/resazurin fluorescence, 60 min; in the data active = inhibition above about 34%; inconclusive = no clear call, values can overlap the other calls; inactive = below about 11%;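 also: 0% = DMSO and 100% = no enzyme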
Target sequence (O75874 whole entry R132H): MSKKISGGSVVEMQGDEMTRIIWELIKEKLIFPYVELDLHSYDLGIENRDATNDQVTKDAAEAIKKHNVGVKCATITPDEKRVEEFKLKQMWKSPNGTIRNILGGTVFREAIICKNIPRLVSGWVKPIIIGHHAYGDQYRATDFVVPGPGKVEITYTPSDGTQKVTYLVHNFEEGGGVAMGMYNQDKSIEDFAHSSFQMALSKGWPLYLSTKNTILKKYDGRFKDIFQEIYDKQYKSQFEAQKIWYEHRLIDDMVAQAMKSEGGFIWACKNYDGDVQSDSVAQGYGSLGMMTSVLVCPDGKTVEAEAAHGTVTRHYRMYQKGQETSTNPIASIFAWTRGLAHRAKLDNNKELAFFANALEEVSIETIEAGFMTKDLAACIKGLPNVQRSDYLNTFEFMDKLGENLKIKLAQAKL
KDM4C inh = blocks human GASC-1 (KDM4C) demethylase activity | Q9H3R0 | GST-KDM4C 2-372, H3K9me3 peptide, LANCE TR-FRET | inhibition, % at 12.5 µM | hit rate 0.15% among 96,000 | AID 720574;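 active = mean replicate inhibition above about 25%, with at least 55% of replicates also reaching it, limit read from the data, passing the limit was not always enough; inconclusive = only one of those two conditions met; inactive = neither condition met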
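Test system: N-terminal GST-fused human GASC-1 (KDM4C) fragment, residues 2-372; quantity: GASC-1 enzyme at 10 nM final in reaction; dosing: single dose; schedule: 30 min demethylation and 1 h detection at room temperature; signal: LANCE TR-FRET, excitation 340 nm, emissions 618 and 671 nm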
T cruzi growth-2 = Trypanosoma cruzi proliferation inhibition. shares compounds with T cruzi growth-1. T. cruzi beta-gal in NIH3T3, GalScreen luminescence, 90 h. inhibition, % at 8.35 µM. hit rate 72% among 5,600. AID 651739;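 active = mean replicate inhibition above about 95% and at least 55% of replicates individually reaching it, limit read from the data; inconclusive = only one of the two criteria is met; inactive = neither criterion is met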
T cruzi growth-3 = blocks T. cruzi growth in NIH3T3 host cells; shares compounds with T cruzi growth-1; AID 651740; hit rate 21% among 5,600; T. cruzi beta-gal in NIH3T3, GalScreen luminescence, 90 h; inhibition, % at 2.09 µM;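 active = mean inhibition above about 95%, with at least 55% of replicates also reaching it, limit read from the data; inconclusive = meets just one of the two conditions; inactive = meets neither condition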;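 also: plate controls were neutral control median for no effect and positive control median for full effect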
3T3 cytotox = cytotoxicity in mouse NIH/3T3 fibroblasts | shares compounds with T cruzi growth-1 | NIH/3T3 viability, CellTiter-Glo ATP luminescence, 90 h | cytotoxicity (signal decrease), % at 8.35 µM | hit rate 14% among 5,600 | AID 651742;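 active = mean signal decrease across replicates above about 35% based on untreated-well scatter, with enough replicates individually passing, limit read from the data; inconclusive = no rule stated though some were filed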;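 also: 0% = median of neutral control wells and 100% = median of positive control wells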
NIH3T3 tox 2 = cytotoxicity in mouse NIH/3T3 fibroblasts; inhibition, % at 24.9 µM; NIH/3T3 viability, CellTiter-Glo ATP luminescence, 90 h; shares compounds with T cruzi growth-1; AID 651744; hit rate 56% among 5,600;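 active = mean loss of cell viability signal at or above a set limit, and enough replicates individually reaching it; inconclusive = meets only the mean limit or only the replicate share; inactive = meets neither condition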;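 also: 0% = median of neutral control wells and 100% = median of positive control wells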
The depositor's hits bear a star; ? = inconclusive; · = no result given. A selection: hits, their analogues and other compounds. The true share with any hit is near 5.8%.

SMILES	Pf Dd2 growth	T cruzi growth-1	IDH1 R132H inh	KDM4C inh	T cruzi growth-2	T cruzi growth-3	3T3 cytotox	NIH3T3 tox 2
C[C@H](CO)N1C[C@H](C)[C@H](CN(C)Cc2ccc(C(F)(F)F)cc2)OCCCC[C@H](C)Oc2ccc(NS(C)(=O)=O)cc2C1=O	-10.2	-58.9	-5.1	-0.1	·	·	·	·
COc1ccc2c3c(n(C)c2c1)[C@@H](CO)N(C(=O)C1CCC1)CC31CN(C(=O)CN(C)C)C1	-67.6	·	·	0.2	·	·	·	·
CCCNC(=O)N(C)C[C@H]1Oc2cc(C#Cc3cccc(F)c3)ccc2S(=O)(=O)N([C@@H](C)CO)C[C@H]1C	-33.6	114.5*	0.6	?	102.2*	105.5*	33.7	50.8*
CCCNC(=O)N(C)C[C@@H]1Oc2cc(C#Cc3cccc(F)c3)ccc2S(=O)(=O)N([C@@H](C)CO)C[C@H]1C	-43.5	108.0*	7.5	0.0	99.9*	56.9	53.8*	66.9*
C[C@@H]1CN([C@H](C)CO)C(=O)c2cc(NC(=O)CCCN(C)C)ccc2O[C@@H](C)CCCCO[C@@H]1CN(C)C(=O)c1ccccc1	·	-4.6	2.3	3.8	·	·	·	·
C[C@H]1CN([C@@H](C)CO)C(=O)Cc2cc(N(C)C)ccc2O[C@H]1CN(C)Cc1ccc(Oc2ccccc2)cc1	-10.0	?	-0.1	-1.8	105.7*	113.7*	19.2	105.9*
C[C@H]1CN([C@@H](C)CO)C(=O)c2cc(NC(=O)Cc3cn(C)c4ccccc34)ccc2O[C@@H]1CN(C)Cc1ccc(C(=O)O)cc1	-2.0	·	-27.8	0.7	·	·	·	·
C[C@H](O)C#Cc1ccc([C@H]2[C@H]3CN(C(=O)c4ccncc4)CCCCN3[C@H]2CO)cc1	17.4	100.9*	·	0.8	-4.2	1.0	-9.4	10.9
N#C[C@H]1[C@@H](c2ccc(/C=C/c3ccccc3)cc2)[C@@H](CO)N1C(=O)C1CCCCC1	-25.1	97.9*	·	-1.4	96.3*	?	14.9	90.2*
COC(=O)COc1cccc(NC(=O)c2ccc(NC(=O)c3ccco3)cc2)c1	·	·	1.6	·	·	·	·	·
O=C(c1ccc(F)cc1)N1CC[C@H]2[C@H](CO)Nc3ccc(C#Cc4ccccc4F)cc3[C@H]21	-69.1	·	·	-0.2	·	·	·	·
N#C[C@@H]1[C@H](c2ccc(C3=CCCCC3)cc2)[C@H](CO)N1S(=O)(=O)c1ccccc1	-14.2	89.9	·	5.2	·	·	·	·
Cc1noc(C)c1S(=O)(=O)N(C)C[C@H]1OCCCC[C@@H](C)Oc2ccc(NC(=O)Nc3cccc4ccccc34)cc2C(=O)N([C@@H](C)CO)C[C@H]1C	-73.1	113.4*	·	-6.8	101.8*	59.5	-5.8	-35.0
CN1c2ccc(-c3cccc(C#N)c3)cc2[C@@H]2[C@@H](CCN2S(=O)(=O)c2ccccc2F)[C@H]1CO	-57.4	45.7	·	-0.3	·	·	·	·
OC[C@H]1[C@H](c2ccc(C#Cc3ccccc3F)cc2)[C@H]2CN(Cc3cncnc3)CCCCN21	-14.0	101.0*	·	-0.5	107.8*	69.9	39.5*	102.9*
CO[C@@H](CN(C)S(=O)(=O)c1ccc(F)cc1)[C@H](C)CN([C@H](C)CO)S(=O)(=O)c1cccc(Cl)c1	-43.8	85.1	-0.4	-1.2	·	·	·	·
C[C@H](CO)N1C[C@H](C)[C@H](CN(C)C(=O)Nc2cccc(F)c2)Oc2cc(/C=C/c3ccccc3)ccc2S1(=O)=O	-75.6	123.6*	1.8	-1.4	104.8*	111.4*	39.3*	36.8*
N#C[C@H]1[C@@H](c2ccc(C#CC3(O)CCCC3)cc2)[C@@H](CO)N1C(=O)C1CCC1	18.8	18.2	·	-0.5	·	·	·	·
N#C[C@H]1[C@@H](c2ccc(C3=CCCCC3)cc2)[C@@H](CO)N1C(=O)c1cccc(F)c1	-30.9	60.6	-0.8	5.3	·	·	·	·
N#C[C@H]1[C@@H](c2ccc(C3=CCCCC3)cc2)[C@H](CO)N1S(=O)(=O)c1cccc(F)c1	-17.9	100.0*	·	1.0	100.3*	63.7	44.7*	103.3*
C[C@@H]1CN([C@H](C)CO)C(=O)CCCn2cc(nn2)CO[C@@H]1CN(C)Cc1ccccc1	5.1	51.0	0.5	-0.5	·	·	·	·
CC(C)CC#Cc1ccc2c(c1)O[C@H](CN(C)C(=O)c1cccc(F)c1)[C@H](C)CN([C@H](C)CO)S2(=O)=O	-47.4	126.2*	-3.6	-0.1	104.0*	107.9*	29.4	103.8*
CN1c2ccc(-c3ccccc3)cc2[C@@H]2[C@@H](CCN2C(=O)Cc2cccnc2)[C@@H]1CO	-0.3	106.0*	·	0.0	108.8*	71.0	2.1	1.4
CNC[C@H]1Oc2cc(C#CCC3CCCC3)ccc2S(=O)(=O)N([C@H](C)CO)C[C@@H]1C	-52.8	?	-0.4	-1.7	99.2*	72.8	28.9	106.4*
O=C(c1cccc(F)c1)N1CCCCN2[C@@H](CO)[C@H](c3ccc(/C=C/c4ccccc4)cc3)[C@@H]2C1	-12.2	110.6*	·	-1.1	103.4*	92.6	45.2*	102.7*
SMILES	Pf Dd2 growth	T cruzi growth-1	IDH1 R132H inh	KDM4C inh	T cruzi growth-2	T cruzi growth-3	3T3 cytotox	NIH3T3 tox 2
COc1ccc(-c2ccc([C@@H]3[C@H](C#N)N(C(=O)c4cccc(F)c4)[C@H]3CO)cc2)cc1	12.0	103.3*	·	-4.9	105.3*	40.8	9.0	30.7*
C[C@@H]1CCCCO[C@@H](CN(C)Cc2ccc(C(F)(F)F)cc2)[C@@H](C)CN([C@@H](C)CO)C(=O)c2cc(NS(=O)(=O)c3cccs3)ccc2O1	-31.8	93.3	-5.4	-1.9	·	·	·	·
COCC(=O)N(C)C[C@@H]1Oc2cc(C#Cc3ccccc3)ccc2S(=O)(=O)N([C@H](C)CO)C[C@H]1C	-77.0	71.3	-0.3	-2.9	·	·	·	·
CNC[C@H]1Oc2c(NC(=O)Nc3ccccc3)cccc2C(=O)N([C@@H](C)CO)C[C@H]1C	-17.6	-34.7	2.5	-1.4	·	·	·	·
C[C@H]1CN([C@@H](C)CO)S(=O)(=O)c2ccc(C#CCN(C)C)cc2O[C@@H]1CN(C)Cc1ccccc1	-43.6	108.3*	1.4	4.9	105.0*	93.1	31.4	104.6*
CCS(=O)(=O)N1[C@H](C#N)[C@@H](c2ccc(-c3cccc(F)c3)cc2)[C@@H]1CO	24.2	4.6	·	-2.5	·	·	·	·
C[C@@H]1CCCCO[C@H](CN(C)Cc2ccc(C(F)(F)F)cc2)[C@@H](C)CN([C@@H](C)CO)C(=O)c2cc(NC(=O)CCC(F)(F)F)ccc2O1	-61.8	77.2	·	-0.4	·	·	·	·
COc1ccc(S(=O)(=O)Nc2ccc3c(c2)OC[C@@H](C)N(Cc2cc(F)ccc2F)C[C@@H](C)[C@H](OC)CN(C)C3=O)cc1	-39.1	122.4*	0.3	0.4	109.9*	82.5	-14.5	-9.4
